Hits are enriched below; roughly 2.4% of the tested compounds scored in any of these assays.
TbMetRS inhib = blocks T. brucei methionyl-tRNA synthetase activity. purified T. brucei MetRS, ATP depletion, Kinase-Glo luminescence. inhibition, % at 11.9 µM. 360,000 tested, 0.4% active;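 active means inhibition above a per-plate cutoff of the control wells' mean inhibition plus 3 SD, cut at about 5.5% in these data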;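 further: 0% = DMSO wells median and 100% = median of wells with control inhibitor compound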
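Dosing: 11.9 µM compound single dose, 0.9% DMSO; Assay system: purified T. brucei MetRS enzyme; Measured by: Kinase-Glo luciferase luminescence reporting remaining unconsumed ATP; Schedule: 15 min plus 2 h at 25 °C.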
TAG inh = reduces triacylglycerol accumulation in H9c2 cells; Nile Red lipid (TAG) fluorescence; cells loaded with 200 µM oleic acid; 230,000 tested, 0.66% active; inhibition, % at 12.5 µM;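 active means pattern-corrected inhibition of lipid staining of at least 50% with the nuclear-stain viability signal not falling by more than 50%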;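 further: 0% = DMSO wells and 100% = triacsin C control wells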
aDG glyco act = alpha-DG glycosylation activation | 360,000 tested, 0.22% active | Pro5-aDG cells, alpha-DG glycosylation AlphaScreen (IIH6); 0% Pro5, 100% B10-LARGE cell signal | activation, % at 10 µM;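 active means activation of at least 8% versus controls, or a plate z-score of at least 8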;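 further: Pro5 are CHO cells carrying HIG-tagged alpha-DG that lacks glycosylation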
NTR1 agonist = NTR1 (human) agonism; P30989; NTR1-U2OS beta-arrestin-GFP spot imaging, agonist mode; activation, % at 20 µM; 330,000 tested, 0.17% active; AID 493036;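 active means activation at or above 40% of the spot to cytoplasm intensity ratio, with at least 20 cells analyzed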;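 further: 0% = DMSO without peptide and 100% = 100 nM NTR1 peptide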
Target sequence (P30989 whole entry, looked up): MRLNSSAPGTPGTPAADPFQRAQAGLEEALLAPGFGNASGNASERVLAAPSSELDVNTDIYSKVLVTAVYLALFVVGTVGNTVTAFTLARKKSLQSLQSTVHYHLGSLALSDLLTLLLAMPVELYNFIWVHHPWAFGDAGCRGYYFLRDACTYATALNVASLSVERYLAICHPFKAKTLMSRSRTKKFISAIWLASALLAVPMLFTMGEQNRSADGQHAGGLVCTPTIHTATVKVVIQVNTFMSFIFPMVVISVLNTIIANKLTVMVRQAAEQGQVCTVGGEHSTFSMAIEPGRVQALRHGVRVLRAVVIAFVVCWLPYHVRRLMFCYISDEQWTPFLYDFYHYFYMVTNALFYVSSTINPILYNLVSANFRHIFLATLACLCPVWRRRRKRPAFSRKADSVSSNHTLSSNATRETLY
MC4R antag cAMP = blocks human MC4R cAMP signaling. MC4R-expressing cells, MTII-stimulated cAMP, LANCE TR-FRET. inhibition, % at 6.5 µM. 360,000 tested, 0.48% active. AID 540295;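 active means inhibition above its plate's cutoff, the mean of tested wells on that plate plus 3 SD, cut at about 29% in these data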;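 further: 0% = Melanotan II alone and 100% = Melanotan II plus saturating MCL0020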
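system = U2OS cells with stable human MC4R expression | also added = Melanotan II challenge after compound preincubation | dosing = one concentration, 6.5 µM nominal | incubation = compound 30 min, challenge 1 h, detection 1 h | measured by = TR-FRET with Eu-cAMP and labeled anti-cAMP, 671 nm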
MC4R barr agon = human MC4R agonism via beta-arrestin. AID 540308. 360,000 tested, 0.98% active. activation, % at 8.9 µM. P32245. U2OS MC4R beta-arrestin complementation, luminescence; percent of melanotan II response, DMSO zero;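 active means activation above a per-plate cutoff, the mean activation of sample wells on that plate plus 3 SD, cut at about 8% in these data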
An asterisk follows results filed as active.

CN(C)CCCN(C(=O)c1ccc2c(c1)CCCC2)c1nc2ccc(Cl)cc2s1 was read as TbMetRS inhib 0, aDG glyco act 3, NTR1 agonist 12, MC4R antag cAMP 4 and MC4R barr agon 9.1*.
Screening Clc1ccc(C2=Nn3c(nnc3-c3n[nH]c4c3CCC4)SC2)cc1 returned TbMetRS inhib 0, TAG inh 55*, aDG glyco act -1, NTR1 agonist 2, MC4R antag cAMP -18 and MC4R barr agon -3.
CC(C)(C)OC(=O)NCc1ccc(NC(=O)c2nc[nH]c2C(=O)N[C@@H](Cc2ccccc2)C(=O)OC(C)(C)C)cc1 was read as TbMetRS inhib 0, TAG inh -16, aDG glyco act 0, NTR1 agonist 30, MC4R antag cAMP 20 and MC4R barr agon 1.
For N=c1c[n+](N2CCOCC2)[n-]o1 the results were TbMetRS inhib 0, TAG inh 3, aDG glyco act 1, NTR1 agonist -1, MC4R antag cAMP 31* and MC4R barr agon 0.
`Nc1ccc2nn(-c3ccccc3)nc2c1` gave TbMetRS inhib -2, TAG inh -6, aDG glyco act 5.9*, NTR1 agonist 0, MC4R antag cAMP -1 and MC4R barr agon 8.
Cc1cc(C)c(S(=O)(=O)NCc2ccncc2)c(C)c1 was read as TbMetRS inhib 0, TAG inh -45, aDG glyco act 6.3*, NTR1 agonist 1, MC4R antag cAMP 4 and MC4R barr agon -1.
Cn1c(=O)c2c(-c3ccccc3)n(-c3ccccc3)cc2n(C)c1=O was read as TbMetRS inhib -1, TAG inh 11, aDG glyco act 0, MC4R antag cAMP -6 and MC4R barr agon 1.
For CCCCn1c(CN2CCN(C(=O)c3ccco3)CC2)nc2c1c(=O)n(C)c(=O)n2C the results were TbMetRS inhib 0, TAG inh 6, aDG glyco act 7.9*, NTR1 agonist 0, MC4R antag cAMP 8 and MC4R barr agon 0.
Cc1cccc(N(Cc2ccccc2)C(=O)CCl)c1 was read as TbMetRS inhib 0, TAG inh 68*, aDG glyco act -1, MC4R antag cAMP 25 and MC4R barr agon 22*.
`CCCNC(=O)C1(C)CCN(C(=O)Cc2ccc3ccccc3c2)C1` (centres undefined) gave TbMetRS inhib 0, TAG inh 15, aDG glyco act 0, MC4R antag cAMP 0 and MC4R barr agon -1.
For CCOc1cc(C2c3c(oc4ccccc4c3=O)C(=O)N2c2nccs2)ccc1O (centres undefined) the results were TbMetRS inhib 0, TAG inh 0, aDG glyco act 0, NTR1 agonist 4, MC4R antag cAMP -4 and MC4R barr agon 9.5*.
`COc1ccc(C(C)(O)c2nc(-c3ccncc3)cs2)cc1` (centres undefined) gave TbMetRS inhib 0, TAG inh -2, aDG glyco act 0, MC4R antag cAMP -10 and MC4R barr agon -1.
For CC(C)Cn1c(N)c(C(=O)CSc2ncccn2)c(=O)n(C)c1=O the results were TbMetRS inhib 0, TAG inh -15, aDG glyco act 0, NTR1 agonist 1, MC4R antag cAMP -9 and MC4R barr agon -3.
`Cc1ccccc1Oc1nc(-c2ccccn2)nc2ccccc12` gave TbMetRS inhib 0, TAG inh 57*, aDG glyco act 2.1*, NTR1 agonist 5, MC4R antag cAMP -4 and MC4R barr agon 1.
CC(C)C/C=C1\CCc2c([nH]c3ccccc23)C1=O was read as TbMetRS inhib 4, TAG inh -11, aDG glyco act -1, NTR1 agonist 2, MC4R antag cAMP 8 and MC4R barr agon 5.
`C=CC[C@@H](CC(=O)N(CCO)Cc1ccccc1)C(=O)N[C@H](COC(=O)[C@@H](CC=C)Cc1ccc(F)cc1)c1ccccc1` gave TbMetRS inhib 0, TAG inh 37, aDG glyco act 0, NTR1 agonist 13, MC4R antag cAMP 10 and MC4R barr agon 2.
`COc1cccc(-c2cnc3c(NC=O)cc(-c4ccncc4)cn23)c1` gave TbMetRS inhib 1, TAG inh 19, aDG glyco act 0, MC4R antag cAMP -25 and MC4R barr agon 5.
Screening N#C/C(=C\C=C\c1ccccc1)c1nc(-c2ccc(Cl)cc2)cs1 returned TbMetRS inhib -1, aDG glyco act 0, NTR1 agonist 4, MC4R antag cAMP -2 and MC4R barr agon -1.
For COc1ccc(OC)c(NC(=O)c2cc(-c3cc(C)c(C)cc3O)n[nH]2)c1 the results were TbMetRS inhib 0, aDG glyco act 0, NTR1 agonist 9, MC4R antag cAMP -3 and MC4R barr agon 7.
Screening O=C(N/N=C/c1ccc([N+](=O)[O-])s1)c1cccc(Br)c1 returned TbMetRS inhib 0, TAG inh -98, aDG glyco act 8.9*, NTR1 agonist 0, MC4R antag cAMP -7 and MC4R barr agon -2.
`O=C(NCc1ccccc1)C(c1cccc2ccccc12)n1c(=O)c(-c2ccccc2)nc2ccccc21` (centres undefined) gave TbMetRS inhib -1 and aDG glyco act 0.
`O=C(NCCN1CCC(n2c(=O)[nH]c3ccccc32)CC1)c1ccc(Cl)c(Cl)c1` gave TbMetRS inhib -1 and aDG glyco act 0.
`C=CC[C@H](CC(=O)N(CCO)Cc1ccccc1)C(=O)N[C@H](COC(=O)[C@H](CC=C)CC(=O)OC(C)(C)C)Cc1ccccc1` gave TbMetRS inhib 0, TAG inh 22, aDG glyco act 0, NTR1 agonist 4, MC4R antag cAMP 11 and MC4R barr agon 4.
Screening O=c1c(Br)ccc(Br)cc1Br returned TbMetRS inhib 0, TAG inh 99*, aDG glyco act 0, MC4R antag cAMP 5 and MC4R barr agon -3.
Screening C=CCn1c(N)c(C(=O)Nc2ccc(C)c(C)c2)c2nc3ccccc3nc21 returned TbMetRS inhib 0, TAG inh 54*, aDG glyco act 0, NTR1 agonist -1, MC4R antag cAMP 9 and MC4R barr agon 1.
O=C(CCl)Nc1ccc(-c2ccccc2)cc1 was read as TbMetRS inhib 0, TAG inh 56*, aDG glyco act 1, NTR1 agonist 6, MC4R antag cAMP 13 and MC4R barr agon 9.1*.
CCc1ccc(C(O)c2ncc(-c3ccc(C(F)(F)F)cc3)[nH]2)cc1 (centres undefined) was read as TbMetRS inhib 0, TAG inh -19, aDG glyco act 0, MC4R antag cAMP 15 and MC4R barr agon 9.2*.
Screening CCC(=O)NC(c1cc(Cl)c2cccnc2c1O)C1CC1 (centres undefined) returned TbMetRS inhib 0, TAG inh 52*, aDG glyco act 0, NTR1 agonist 4, MC4R antag cAMP 6 and MC4R barr agon -2.
